According to ChEMBL document CHEMBL1150774, “1-[(Imidazolidin-2-yl)imino]indazole. Highly alpha 2/I1 selective agonist: synthesis, X-ray structure, and biological activity” (J Med Chem, 2008):
Activity calls are given as the source filed them. The calls are words filed in the database; no cut-off is given here.

Biological target: Nischarin (Rattus norvegicus, UniProt Q4G017)
Experiment: Displacement of [3H]clonidine from imidazoline 1 receptor in Sprague-Dawley rat kidney
Summary of the method: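 Crude P2 membranes from male rat kidney (250-280 g), 0.2-0.5 mg protein. Labelled with 3 nM [3H]clonidine; 10 µM rauwolscine present to block α2 sites; specific binding defined by 10 µM rilmenidine. 11 test concentrations. 50 mM Tris-HCl pH 7.4, 45 min at room temperature. Filtration, scintillation counting; IC50 is displacement of 50% of specific binding.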

Sequence of Nischarin (Q4G017 whole entry): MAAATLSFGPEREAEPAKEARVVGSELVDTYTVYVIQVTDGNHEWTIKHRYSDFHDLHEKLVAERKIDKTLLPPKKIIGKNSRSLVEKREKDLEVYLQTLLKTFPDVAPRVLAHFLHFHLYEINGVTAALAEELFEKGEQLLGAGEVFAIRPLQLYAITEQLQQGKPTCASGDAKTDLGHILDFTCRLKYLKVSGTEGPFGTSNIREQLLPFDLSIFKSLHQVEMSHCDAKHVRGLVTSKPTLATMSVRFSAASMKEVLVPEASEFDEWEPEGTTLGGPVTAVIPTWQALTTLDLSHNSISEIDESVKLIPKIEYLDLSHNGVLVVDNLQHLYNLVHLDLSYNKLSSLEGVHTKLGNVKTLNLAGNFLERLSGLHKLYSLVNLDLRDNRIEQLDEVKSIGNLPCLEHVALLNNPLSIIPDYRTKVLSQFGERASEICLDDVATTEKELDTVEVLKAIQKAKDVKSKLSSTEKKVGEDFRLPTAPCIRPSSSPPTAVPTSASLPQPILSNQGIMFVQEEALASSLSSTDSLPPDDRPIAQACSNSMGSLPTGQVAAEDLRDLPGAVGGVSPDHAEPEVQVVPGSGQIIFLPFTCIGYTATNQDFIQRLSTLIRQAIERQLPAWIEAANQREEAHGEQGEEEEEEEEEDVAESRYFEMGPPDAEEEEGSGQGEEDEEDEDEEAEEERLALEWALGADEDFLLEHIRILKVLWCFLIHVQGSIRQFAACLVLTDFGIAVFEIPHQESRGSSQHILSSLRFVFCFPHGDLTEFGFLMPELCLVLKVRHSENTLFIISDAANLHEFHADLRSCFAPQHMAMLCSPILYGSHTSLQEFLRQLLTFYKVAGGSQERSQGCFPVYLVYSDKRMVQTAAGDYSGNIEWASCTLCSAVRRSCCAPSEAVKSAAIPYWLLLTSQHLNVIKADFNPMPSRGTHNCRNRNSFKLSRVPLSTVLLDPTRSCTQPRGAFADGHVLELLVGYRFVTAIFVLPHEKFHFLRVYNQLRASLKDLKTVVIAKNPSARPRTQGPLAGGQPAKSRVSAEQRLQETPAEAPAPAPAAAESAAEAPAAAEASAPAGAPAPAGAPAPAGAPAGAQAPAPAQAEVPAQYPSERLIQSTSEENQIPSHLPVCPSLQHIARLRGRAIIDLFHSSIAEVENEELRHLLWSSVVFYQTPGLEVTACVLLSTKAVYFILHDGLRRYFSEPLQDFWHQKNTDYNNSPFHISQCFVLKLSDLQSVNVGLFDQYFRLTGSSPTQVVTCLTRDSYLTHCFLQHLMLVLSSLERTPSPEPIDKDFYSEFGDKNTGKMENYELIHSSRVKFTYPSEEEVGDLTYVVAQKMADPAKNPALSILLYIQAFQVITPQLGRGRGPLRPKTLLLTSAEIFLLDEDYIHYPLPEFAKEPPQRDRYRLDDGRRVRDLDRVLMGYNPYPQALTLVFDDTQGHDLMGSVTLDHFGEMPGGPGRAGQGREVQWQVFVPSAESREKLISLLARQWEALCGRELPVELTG

Compound	IC50 [µM]
Cl.Clc1cccc2c1cnn2N=C1NCCN1	31.5
Cc1cccc2cnn(N=C3NCCN3)c12.Cl	0.387
Cc1ccc2cn(N=C3NCCN3)nc2c1	19.7
Cl.c1ccc2c(c1)cnn2N=C1NCCN1 [MARSANIDINE HYDROCHLORIDE]	54.5
Cc1ccc2c(cnn2N=C2NCCN2)c1.Cl	20.3
Cc1ccc2nn(N=C3NCCN3)cc2c1	13.4
c1ccc2c(c1)ncn2N=C1NCCN1	> 100
COc1cccc2c1cnn2N=C1NCCN1.Cl	13.5
c1ccc2c(c1)nnn2N=C1NCCN1	84.6
Clc1cccc2nn(N=C3NCCN3)cc12	47.8
Cl.Clc1ccc2c(cnn2N=C2NCCN2)c1	17
Cl.c1ccc(-c2nn(N=C3NCCN3)c3ccccc23)cc1	76.5
Cc1cccc2c1cnn2N=C1NCCN1.Cl	38.5
Clc1ccc2nn(N=C3NCCN3)cc2c1	24.7

Test system: Rattus norvegicus
Experiment: Hypotensive activity in Wistar rat assessed as decrease in mean arterial blood pressure at 0.1 mg/kg, iv after 10 mins
Assay type: functional
Summary of the method: (§1)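 Male rats (200-250 g) anaesthetised with thiopental 70 mg/kg ip, then maintained at 30 (µg/kg)/min. Saline-thiopental infusion at 1.2 mL/h; 40 min recovery, then 40 min saline. Compound given as iv bolus at 0.1 mg/kg. MAP and HR recorded directly at 100 Hz. ΔMAP and ΔHR taken relative to time 0; 4-7 experiments; repeated-measures ANOVA.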

Compound	Activity [mmHg]
Cl.Clc1cccc2c1cnn2N=C1NCCN1	-10.9
COc1ccc2cnn(N=C3NCCN3)c2c1.Cl	-16.5
Cc1cccc2cnn(N=C3NCCN3)c12.Cl	-14.8
Cl.c1ccc2c(c1)cnn2N=C1NCCN1 [MARSANIDINE HYDROCHLORIDE]	-6.9
Cc1ccc2c(cnn2N=C2NCCN2)c1.Cl	-4.1
COc1cccc2c1cnn2N=C1NCCN1.Cl	-3.7
Cc1ccc2cnn(N=C3NCCN3)c2c1.Cl	-13.2
Cl.Clc1ccc2c(cnn2N=C2NCCN2)c1	-0.2
Cl.c1ccc(-c2nn(N=C3NCCN3)c3ccccc23)cc1	-4.1
Cc1cccc2c1cnn2N=C1NCCN1.Cl	-17.7

Test system: Rattus norvegicus
Experiment: Hypotensive activity in Wistar rat assessed as decrease in mean arterial blood pressure at 0.1 mg/kg, iv after 90 mins
Assay type: functional
Summary of the method: as §1

Compound	Activity [mmHg]
Cl.Clc1cccc2c1cnn2N=C1NCCN1	-10.9
COc1ccc2cnn(N=C3NCCN3)c2c1.Cl	-5.3
Cc1cccc2cnn(N=C3NCCN3)c12.Cl	-43.2
Cl.c1ccc2c(c1)cnn2N=C1NCCN1 [MARSANIDINE HYDROCHLORIDE]	-22.1
Cc1ccc2c(cnn2N=C2NCCN2)c1.Cl	-4.9
COc1cccc2c1cnn2N=C1NCCN1.Cl	-12.9
Cc1ccc2cnn(N=C3NCCN3)c2c1.Cl	-11
Cl.Clc1ccc2c(cnn2N=C2NCCN2)c1	-1.1
Cl.c1ccc(-c2nn(N=C3NCCN3)c3ccccc23)cc1	-11.4
Cc1cccc2c1cnn2N=C1NCCN1.Cl	-10.1

Test system: Rattus norvegicus
Experiment: Reversal of hypotensive activity in Wistar rat at 10 mg/kg, iv in presence of RX821002
Assay type: functional, organism-based
Parameters: dose 10 mg/kg

Compound	Activity
Cc1cccc2cnn(N=C3NCCN3)c12.Cl	Active

Test system: Rattus norvegicus
Experiment: Hypotensive activity in Wistar rat assessed as decrease in heart rate at 0.1 mg/kg, iv after 30 mins
Assay type: functional
Summary of the method: as §1

Compound	Activity [bpm]
Cl.Clc1cccc2c1cnn2N=C1NCCN1	-32.2
COc1ccc2cnn(N=C3NCCN3)c2c1.Cl	-23.6
Cc1cccc2cnn(N=C3NCCN3)c12.Cl	-115
Cl.c1ccc2c(c1)cnn2N=C1NCCN1 [MARSANIDINE HYDROCHLORIDE]	-49
Cc1ccc2c(cnn2N=C2NCCN2)c1.Cl	-3.2
COc1cccc2c1cnn2N=C1NCCN1.Cl	-9.7
Cc1ccc2cnn(N=C3NCCN3)c2c1.Cl	-43.5
Cl.Clc1ccc2c(cnn2N=C2NCCN2)c1	7.2
Cl.c1ccc(-c2nn(N=C3NCCN3)c3ccccc23)cc1	-10.1
Cc1cccc2c1cnn2N=C1NCCN1.Cl	-88.3

Biological target: not listed separately
Experiment: Displacement of [3H]2BFI from imidazoline 2 receptor in Sprague-Dawley rat brain
Summary of the method: (§2)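 Crude P2 membranes from male rat brain (250-280 g), washed and stored at -70 °C. 0.2-0.3 mg protein incubated with 11 concentrations (0.01 nM to 100 µM) plus 1 nM [3H]2BFI (I2) or 1 nM [3H]RX821002 (α2). Nonspecific binding: 10 µM BU224 (I2) or 10 µM rauwolscine (α2). Run in triplicate, 45 min at room temperature. Ki by Cheng-Prusoff, 3-4 experiments.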

Compound	Ki [µM]
Cl.Clc1cccc2c1cnn2N=C1NCCN1	11.1
Cc1cc2ncn(N=C3NCCN3)c2cc1C	> 10
COc1ccc2cnn(N=C3NCCN3)c2c1.Cl	33.6
c1ccc2nn(N=C3NCCN3)cc2c1	77.8
Cc1cccc2cnn(N=C3NCCN3)c12.Cl	2.52
Cc1ccc2cn(N=C3NCCN3)nc2c1	42.9
Cl.c1ccc2c(c1)cnn2N=C1NCCN1 [MARSANIDINE HYDROCHLORIDE]	16.9
Cc1ccc2c(cnn2N=C2NCCN2)c1.Cl	7.16
Cc1ccc2nn(N=C3NCCN3)cc2c1	11.4
c1ccc2c(c1)ncn2N=C1NCCN1	> 10
COc1cccc2c1cnn2N=C1NCCN1.Cl	5.98
c1ccc2c(c1)nnn2N=C1NCCN1	> 10
Clc1cccc2nn(N=C3NCCN3)cc12	13.1
Cc1ccc2cnn(N=C3NCCN3)c2c1.Cl	19.2
Cl.Clc1ccc2c(cnn2N=C2NCCN2)c1	20.6
Cc1cccc2nn(N=C3NCCN3)cc12	35.1
Cl.c1ccc(-c2nn(N=C3NCCN3)c3ccccc23)cc1	0.684
Cc1cccc2c1cnn2N=C1NCCN1.Cl	10.4
Clc1ccc2nn(N=C3NCCN3)cc2c1	33.2

Biological target: not listed separately
Experiment: Displacement of [3H][…] from alpha2 adrenoceptor in Sprague-Dawley rat brain
Summary of the method: as §2

Compound	Ki [µM]
Cl.Clc1cccc2c1cnn2N=C1NCCN1	0.0616
Cc1nn(N=C2NCCN2)c2ccccc12	71.1
Cc1cc2ncn(N=C3NCCN3)c2cc1C	10.1
COc1ccc2cnn(N=C3NCCN3)c2c1.Cl	0.0962
c1ccc2nn(N=C3NCCN3)cc2c1	78.3
Cc1cccc2cnn(N=C3NCCN3)c12.Cl	0.0535
Cc1ccc2cn(N=C3NCCN3)nc2c1	50.7
Cl.c1ccc2c(c1)cnn2N=C1NCCN1 [MARSANIDINE HYDROCHLORIDE]	0.0141
Cc1ccc2c(cnn2N=C2NCCN2)c1.Cl	0.0442
Cc1ccc2nn(N=C3NCCN3)cc2c1	45.6
c1ccc2c(c1)ncn2N=C1NCCN1	6.02
COc1cccc2c1cnn2N=C1NCCN1.Cl	69.6
c1ccc2c(c1)nnn2N=C1NCCN1	> 10
Clc1cccc2nn(N=C3NCCN3)cc12	3.14
Cc1ccc2cnn(N=C3NCCN3)c2c1.Cl	0.0491
Cl.Clc1ccc2c(cnn2N=C2NCCN2)c1	0.114
Cc1cccc2nn(N=C3NCCN3)cc12	11.8
Cl.c1ccc(-c2nn(N=C3NCCN3)c3ccccc23)cc1	25.8
Cc1cccc2c1cnn2N=C1NCCN1.Cl	0.0371
Clc1ccc2nn(N=C3NCCN3)cc2c1	74.1

Test system: Rattus norvegicus
Experiment: Hypotensive activity in Wistar rat assessed as decrease in heart rate at 0.1 mg/kg, iv after 60 mins
Assay type: functional
Summary of the method: as §1

Compound	Activity [bpm]
Cl.Clc1cccc2c1cnn2N=C1NCCN1	-24.3
COc1ccc2cnn(N=C3NCCN3)c2c1.Cl	-4.1
Cc1cccc2cnn(N=C3NCCN3)c12.Cl	-122.9
Cl.c1ccc2c(c1)cnn2N=C1NCCN1 [MARSANIDINE HYDROCHLORIDE]	-31.4
Cc1ccc2c(cnn2N=C2NCCN2)c1.Cl	-1
COc1cccc2c1cnn2N=C1NCCN1.Cl	-12.5
Cc1ccc2cnn(N=C3NCCN3)c2c1.Cl	-26.4
Cl.Clc1ccc2c(cnn2N=C2NCCN2)c1	12.8
Cl.c1ccc(-c2nn(N=C3NCCN3)c3ccccc23)cc1	-11.1
Cc1cccc2c1cnn2N=C1NCCN1.Cl	-22.7

Test system: Rattus norvegicus
Experiment: Hypotensive activity in Wistar rat assessed as decrease in mean arterial blood pressure at 0.1 mg/kg, iv after 30 mins
Assay type: functional
Summary of the method: as §1

Compound	Activity [mmHg]
Cl.Clc1cccc2c1cnn2N=C1NCCN1	-14
COc1ccc2cnn(N=C3NCCN3)c2c1.Cl	-17.1
Cc1cccc2cnn(N=C3NCCN3)c12.Cl	-40.6
Cl.c1ccc2c(c1)cnn2N=C1NCCN1 [MARSANIDINE HYDROCHLORIDE]	-30.9
Cc1ccc2c(cnn2N=C2NCCN2)c1.Cl	-3.6
COc1cccc2c1cnn2N=C1NCCN1.Cl	-7.6
Cc1ccc2cnn(N=C3NCCN3)c2c1.Cl	-23.4
Cl.Clc1ccc2c(cnn2N=C2NCCN2)c1	-1.4
Cl.c1ccc(-c2nn(N=C3NCCN3)c3ccccc23)cc1	-7.6
Cc1cccc2c1cnn2N=C1NCCN1.Cl	-29

Test system: Rattus norvegicus
Experiment: Hypotensive activity in Wistar rat assessed as decrease in mean arterial blood pressure at 0.1 mg/kg, iv after 60 mins
Assay type: functional
Summary of the method: as §1

Compound	Activity [mmHg]
Cl.Clc1cccc2c1cnn2N=C1NCCN1	-12.3
COc1ccc2cnn(N=C3NCCN3)c2c1.Cl	-11.6
Cc1cccc2cnn(N=C3NCCN3)c12.Cl	-43.5
Cl.c1ccc2c(c1)cnn2N=C1NCCN1 [MARSANIDINE HYDROCHLORIDE]	-29
Cc1ccc2c(cnn2N=C2NCCN2)c1.Cl	-4.6
COc1cccc2c1cnn2N=C1NCCN1.Cl	-11
Cc1ccc2cnn(N=C3NCCN3)c2c1.Cl	-20.8
Cl.Clc1ccc2c(cnn2N=C2NCCN2)c1	-2.8
Cl.c1ccc(-c2nn(N=C3NCCN3)c3ccccc23)cc1	-10
Cc1cccc2c1cnn2N=C1NCCN1.Cl	-14.1

Organism: Rattus norvegicus
Experiment: Hypotensive activity in Wistar rat assessed as mean arterial blood pressure
Assay type: functional

Compound	ED50 [µg/kg]
Cc1cccc2cnn(N=C3NCCN3)c12.Cl	0.6

Test system: Rattus norvegicus
Experiment: Hypotensive activity in Wistar rat assessed as decrease in heart rate at 0.1 mg/kg, iv after 90 mins
Assay type: functional
Summary of the method: as §1

Compound	Activity [bpm]
Cl.Clc1cccc2c1cnn2N=C1NCCN1	-19
COc1ccc2cnn(N=C3NCCN3)c2c1.Cl	14.3
Cc1cccc2cnn(N=C3NCCN3)c12.Cl	-119.9
Cl.c1ccc2c(c1)cnn2N=C1NCCN1 [MARSANIDINE HYDROCHLORIDE]	-9.7
Cc1ccc2c(cnn2N=C2NCCN2)c1.Cl	-3
COc1cccc2c1cnn2N=C1NCCN1.Cl	-11.6
Cc1ccc2cnn(N=C3NCCN3)c2c1.Cl	-22.2
Cl.Clc1ccc2c(cnn2N=C2NCCN2)c1	28.6
Cl.c1ccc(-c2nn(N=C3NCCN3)c3ccccc23)cc1	-12.7
Cc1cccc2c1cnn2N=C1NCCN1.Cl	-2.1

Organism: Rattus norvegicus
Experiment: Selectivity for Sprague-Dawley rat alpha 2 adrenoceptor over Sprague-Dawley rat imidazoline 1 receptor

Compound	Selectivity ratio
Cl.Clc1cccc2c1cnn2N=C1NCCN1	511
Cc1cccc2cnn(N=C3NCCN3)c12.Cl	7.23
Cc1ccc2cn(N=C3NCCN3)nc2c1	0.39
Cl.c1ccc2c(c1)cnn2N=C1NCCN1 [MARSANIDINE HYDROCHLORIDE]	3880
Cc1ccc2c(cnn2N=C2NCCN2)c1.Cl	460
Cc1ccc2nn(N=C3NCCN3)cc2c1	0.29
c1ccc2c(c1)ncn2N=C1NCCN1	> 16.6
COc1cccc2c1cnn2N=C1NCCN1.Cl	0.19
c1ccc2c(c1)nnn2N=C1NCCN1	< 8.46
Clc1cccc2nn(N=C3NCCN3)cc12	15.3
Cl.Clc1ccc2c(cnn2N=C2NCCN2)c1	149
Cl.c1ccc(-c2nn(N=C3NCCN3)c3ccccc23)cc1	2.96
Cc1cccc2c1cnn2N=C1NCCN1.Cl	1040
Clc1ccc2nn(N=C3NCCN3)cc2c1	0.33

Test system: Rattus norvegicus
Experiment: Hypotensive activity in Wistar rat assessed as decrease in heart rate at 0.1 mg/kg, iv after 10 mins
Assay type: functional
Summary of the method: as §1

Compound	Activity [bpm]
Cl.Clc1cccc2c1cnn2N=C1NCCN1	-60.8
COc1ccc2cnn(N=C3NCCN3)c2c1.Cl	-33
Cc1cccc2cnn(N=C3NCCN3)c12.Cl	-110
Cl.c1ccc2c(c1)cnn2N=C1NCCN1 [MARSANIDINE HYDROCHLORIDE]	-48.5
Cc1ccc2c(cnn2N=C2NCCN2)c1.Cl	-104.2
COc1cccc2c1cnn2N=C1NCCN1.Cl	-18.6
Cc1ccc2cnn(N=C3NCCN3)c2c1.Cl	-71.8
Cl.Clc1ccc2c(cnn2N=C2NCCN2)c1	0.6
Cl.c1ccc(-c2nn(N=C3NCCN3)c3ccccc23)cc1	-17.7
Cc1cccc2c1cnn2N=C1NCCN1.Cl	-104.2
